Sampled rows, rich in hits. Any-hit rate of the full collection: about 2.3%.
RAM inhibit: inhibitors of the yeast RAM network; S. cerevisiae dse1pr::URA3 reporter, 5-FOA growth OD615, 2 d; analog-sensitive cbk1-as2 kinase mutant strain; 190,000 tested, 1.8% active; inhibition, % at 50 µM;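 active = inhibition above a set limit, 3 SD over mean compound inhibition, cut at about 8.4% in these data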;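 note: 0% = DMSO-only wells with no growth and 100% = 10 µM 1-NA-PP1 full growth; inhibition rescues growth on 5-FOA so higher OD means more RAM inhibition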
Arbovirus anti: arbovirus infection inhibition; arbovirus infection cell-based antiviral screen; inhibition, % at 10 µM; 200,000 tested, 0.37% active; in the data active = inhibition above about 30%
ABCB1 block: human ABCB1 inhibition, ABCG2 as counter-screen. P08183. CCRF-Adr cells, JC-1 efflux, flow cytometry. inhibition, % at 6.6 µM. 190,000 tested, 0.067% active. AID 1326; in the data active = inhibition above about 40%;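 note: 0% = vehicle and 100% = reference inhibitor; higher value means more JC-1 retained so stronger ABCB1 efflux block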
ABCG2 inh: human ABCG2 inhibition, ABCB1 as counter-screen; Q9UNQ0; IgMXP3 cells, JC-1 efflux, flow cytometry; 190,000 tested, 0.1% active; inhibition, % at 6.6 µM;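 active = inhibition above 80%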;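 note: 0% = DMSO and 100% = nicardipine control wells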
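Test system: ABCG2 IgMXP3 and barcoded ABCB1 CCRF-Adr cell mix; Schedule: cells with compound and JC-1, 10 min at 25 °C, rotating, no wash; Technique: flow cytometry of retained JC-1 fluorescence; Measure: % inhibition of efflux relative to nicardipine and DMSO; Controls: nicardipine high and DMSO low controls.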
RAM efflux-def: restores 5-FOA growth of efflux-deficient yeast; S. cerevisiae efflux-deficient reporter strain, 5-FOA growth OD615, 2 days; max inhibition, %; shares compounds with RAM inhibit; 1,200 tested, under 10 active; call rule not given here;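 note: plate controls were vehicle for no effect and reference inhibitor for full effect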
* marks the source's active call; other numbers are inactive results; . = no result given.

SMILES | RAM inhibit | Arbovirus anti | ABCB1 block | ABCG2 inh | RAM efflux-def
O=C(NCc1ccccn1)c1c(O)c2cccc3c2n(c1=O)CC3 | -1 | 22 | 0 | 9 | .
O=C(CSc1nc(-c2ccco2)cc(C(F)(F)F)n1)NCCc1ccccc1 | 14* | -13 | 0 | -1 | 2
CCc1cccc(C)c1NC(=O)CN1C(=O)NC(Cc2ccccc2)C1=O (stereo not drawn) | 1 | 2 | 0 | 4 | .
O=C(COC(=O)CSCC(=O)N1CCCCC1)NCc1ccc(F)cc1 | 2 | -1 | 0 | 4 | .
COc1ccc(OC)c(CNC(=O)CCCc2cn(C)c3ccccc23)c1 | 0 | 5 | 1 | 6 | .
C=C(C)C1CC=C(C)/C(=N/NC(=O)COc2ccc(C)cc2)C1 (stereo not drawn) | 3 | -5 | 0 | 0 | .
CCN(CC)S(=O)(=O)c1cc(C(=O)Oc2cccc(-c3cnc4ccccc4n3)c2)ccc1OC | 4 | 1 | 1 | 5 | .
C/C=C/c1ccc(OCC(=O)OCc2csc(Nc3ccc(C)cc3)n2)c(OC)c1 | 12* | 0 | 0 | 13 | 4
Cc1ccc(-c2csc(N/N=C/c3ccco3)n2)cc1 | 1 | 24 | 0 | -1 | .
Cc1ccc(SCC(=O)N2c3ccccc3Sc3ccccc32)cc1 | 14* | -2 | 1 | 8 | 2
COc1ccc(NC(=O)C2CCN(S(C)(=O)=O)CC2)cc1 | 1 | 5 | 0 | 2 | .
Cn1c(C(=O)NCc2cccnc2)cc2sccc21 | 2 | -5 | 0 | 1 | .
COc1ccc(NC(=O)CSc2nnc(-c3ccccc3Cl)n2Cc2ccco2)c(OC)c1 | -1 | 4 | 1 | 7 | .
CCC(=O)NC(=S)Nc1ccc(NC(=S)NC(=O)c2ccccc2)cc1 | 13* | 1 | -2 | -3 | 4
CCOC(=O)C1=C(c2ccccc2)N=c2s/c(=C\c3cc(OC)c(OC)c(OC)c3)c(=O)n2C1c1cccs1 (stereo not drawn) | 12* | -14 | 0 | 1 | 4
COc1ccc(OC)c2c1sc(=NC(=O)c1cccc(N3C(=O)CCC3=O)c1)n2C | 2 | 4 | 1 | 2 | .
COC(=O)c1ccc2c(=O)n(NC(C)=O)c(=S)[nH]c2c1 | 1 | 4 | 0 | 0 | .
Cc1ccc(NC(NC(=O)c2ccccc2[N+](=O)[O-])C(Cl)(Cl)Cl)cc1 (stereo not drawn) | 3 | -4 | 1 | 11 | .
O=C(CSc1cccc(C(F)(F)F)c1)Nc1cc(S(=O)(=O)N2CCCC2)ccc1Cl | 16* | 2 | 1 | 8 | 1
Cc1ccc(C(=O)/C=C/c2ccc(-c3ccccc3[N+](=O)[O-])o2)cc1 | 15* | 13 | 0 | 4 | 3
O=C(Nc1ccccc1Oc1ccccc1)c1cccc([N+](=O)[O-])c1 | 1 | -7 | -5 | -2 | .
O=C(N=Nc1c(O)n(C2OC(=O)c3ccccc32)c2ccccc12)c1ccc(O)cc1 (stereo not drawn) | 12* | -7 | 0 | 1 | 4
C=CCn1c(SCc2cc(=O)n3ccsc3n2)nc2ccccc2c1=O | 14* | -4 | 2 | 4 | 9
C=CCNC(=O)c1ccc2c(c1)nnn2C | 14* | 6 | 0 | 3 | 2
CCCOc1ccc(-c2nn(-c3ccccc3)cc2/C=C2\SC(N)=NC2=O)cc1C | 13* | -14 | -1 | -6 | 9
SMILES | RAM inhibit | Arbovirus anti | ABCB1 block | ABCG2 inh | RAM efflux-def
CC(C)CNS(=O)(=O)c1ccc2c(c1)OCCO2 | 1 | 6 | 0 | 0 | .
Cn1c(CN2CCCCC2)nc2cc(NC(=O)c3ccccc3Cl)ccc21 | -1 | -25 | 0 | 2 | .
O=C(Nc1ccc(Oc2ccc3ccccc3c2)cc1)c1ccco1 | 15* | 7 | 1 | 6 | 4
Cc1ccc(S(=O)(=O)Nc2cc(C(=O)N3CCOCC3)ccc2N2CCCCC2)cc1 | 1 | 0 | 2 | 4 | .
O=C(Nc1ccc(F)cc1)c1sccc1SCc1cccc(C(F)(F)F)c1 | 14* | -5 | 0 | 1 | 3
Cc1ccc(C(=O)NCC(=O)Nc2cccc(C(F)(F)F)c2)cc1 | 3 | -9 | 0 | 18 | .
CN(c1ccc(C(=O)NCCSCc2c(F)cccc2Cl)cc1)S(C)(=O)=O | 7 | 3 | 2 | 3 | .
CN(C)c1nc(OCCOC(=O)COc2ccc(Cl)cc2Cl)nc(N(C)C)n1 | 1 | 0 | 2 | 25 | .
O=C(NCC1CCCO1)C(c1cccs1)N(Cc1ccccc1)C(=O)c1ccc(-c2ccccc2)[nH]1 (stereo not drawn) | 10* | -23 | 4 | 0 | .
CN(C)c1oc(-c2ccc(OCc3ccccc3)cc2)nc1C#N | 14* | -18 | 0 | 0 | 3
CCCCN1C(=O)/C(=C/C=C2/CC(C)(C)CN2C)SC1=S | 12* | -12 | 3 | 8 | 2
O=C(NCCOc1ccccc1)c1cc(C(=O)NCCOc2ccccc2)cc([N+](=O)[O-])c1 | 14* | -23 | 21 | 30 | 3
Cc1cc([N+](=O)[O-])ccc1NC(=O)c1cncc(Br)c1 | 1 | 3 | 1 | 19 | .
COc1ccc2c(C)cc(SCC(=O)c3ccc4c(c3)OCO4)nc2c1 | 12* | 1 | 0 | 2 | 5
O=C(Nc1cc(Cl)ccc1N1CCCCC1)c1cccs1 | 4 | 0 | 0 | 3 | .
CC12CN3CC(C)(CN(C1)C3c1ccc3c(c1)OCO3)C2=O (stereo not drawn) | 0 | -1 | 0 | 1 | .
CCC(C(=O)NC1CCCCC1)n1c(SCc2ccccc2F)nc2ccncc21 (stereo not drawn) | 0 | -5 | 0 | 2 | .
Cc1ccc(S(=O)(=O)c2nc(Nc3ccccc3)sc2Cl)cc1 | 13* | -40 | 0 | 0 | 2
Cc1ccc(S(=O)(=O)c2c(CO)c(-c3ccccc3)nn2C)cc1 | 14* | 12 | 0 | -1 | 4
CCCS(=O)(=O)N1CCC(C(=O)c2cccc(C(F)(F)F)c2)CC1 | 0 | -5 | 0 | 1 | .
Cc1ccc2[nH]c(=O)cc(C(=O)OCC(=O)c3ccccc3)c2c1 | 15* | -1 | 0 | 13 | 1
COc1ccccc1-c1cc(C(=O)N2CCCc3ccccc32)no1 | 8 | 0 | 2 | 18 | .
C=C(C)COc1ccc(-c2[nH]ncc2Oc2cccc(OC)c2)c(O)c1 | 4 | -31 | 0 | 2 | .
CCC/C=C(\CCC)C(NS(=O)(=O)c1cccc2cccnc12)c1ccc(C(=O)OC)cc1 (stereo not drawn) | 13* | -25 | 1 | 0 | 4
CCOC(=O)N1CCN(C(=O)Cn2ccc3c(OC)cccc3c2=O)CC1 | 1 | 7 | 1 | 0 | .
CSc1ccccc1Sc1cc(C(=O)O)c2ccccc2n1 | -1 | 0 | 0 | 0 | .
COc1cccc(NC(=O)CSc2nnc(COc3ccc4c(c3)CCCC4)o2)c1 | 12* | -1 | 0 | 1 | 2
CCOC(=O)c1c(C)[nH]c(C(=O)C(C)Sc2ccc(Cl)cc2)c1C (stereo not drawn) | 12* | -18 | 0 | 4 | 3

Screens from PubChem BioAssay.
